The values that follow come from publication PMC6412122 (Nucleic Acids Research, 2019).

The assay addresses T1, HNA polymerase T6G12_I521L (Thermococcus gorgonarius, UniProt P56689, A485L/A681S/D141A/D669Q/E143A/E609K/E664Q/E730G/I521L/I610M/K659Q/K671H/K674R/L704P/Q665P/R668K/T676R/V589A/V93Q).
T1 sequence (P56689 1-773 V93Q/D141A/E143A/A485L/I521L/V589A/E609K/I610M/K659Q/E664Q/Q665P/R668K/D669Q/K671H/K674R/T676R/A681S/L704P/E730G): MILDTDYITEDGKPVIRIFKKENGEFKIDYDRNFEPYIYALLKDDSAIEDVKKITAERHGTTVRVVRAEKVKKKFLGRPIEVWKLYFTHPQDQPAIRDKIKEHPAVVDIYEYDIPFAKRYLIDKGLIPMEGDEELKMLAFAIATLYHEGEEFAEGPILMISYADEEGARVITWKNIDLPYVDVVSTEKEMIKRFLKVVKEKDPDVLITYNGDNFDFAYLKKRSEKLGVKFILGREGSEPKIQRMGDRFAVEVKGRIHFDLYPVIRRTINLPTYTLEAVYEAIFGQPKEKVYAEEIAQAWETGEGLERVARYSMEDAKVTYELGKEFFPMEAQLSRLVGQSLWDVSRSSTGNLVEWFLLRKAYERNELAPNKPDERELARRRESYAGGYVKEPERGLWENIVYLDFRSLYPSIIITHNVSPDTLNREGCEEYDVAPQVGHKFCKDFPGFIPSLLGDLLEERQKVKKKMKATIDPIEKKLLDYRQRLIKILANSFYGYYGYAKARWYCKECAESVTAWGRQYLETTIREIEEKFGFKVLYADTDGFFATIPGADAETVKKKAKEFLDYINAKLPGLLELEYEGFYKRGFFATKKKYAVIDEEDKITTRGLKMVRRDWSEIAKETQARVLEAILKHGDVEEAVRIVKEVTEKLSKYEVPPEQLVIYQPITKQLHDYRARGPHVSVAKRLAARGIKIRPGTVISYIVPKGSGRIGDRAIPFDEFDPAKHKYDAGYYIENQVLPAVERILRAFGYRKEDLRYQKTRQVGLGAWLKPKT
The assay is classed as biochemical. Particulars: global fitting, k3 fitted; duplex P2T3, 50°C. In outline: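 Quench-flow at 50 °C: enzyme with P2T3 in 2× Thermopol mixed with nucleotide plus MgSO4 (1 mM extra Mg2+ final). Nucleotide 1.6–100 µM, 4–5 levels; ageing 5 ms–60 s. Quenched with 0.3 M EDTA; 18% denaturing PAGE; duplicates. Active enzyme level set by active-site titration (50 ms dTTP pulse, quadratic fit). Global Matlab least-squares fit; k3 refitted fixed at 0.01 or 0.02 s−1; SD from covariance matrix.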

As for `Cc1cn([C@@H]2CO[C@H](COP(=O)(O)OP(=O)(O)OP(=O)(O)O)[C@@H](O)C2)c(=O)[nH]c1=O` [hTTP], the “k2 = kpol” value was 0.62 ± 0.13 s⁻¹ and the k3 was found to be 0.028 ± 0.002 s⁻¹.
